Experimental data published in ChEMBL document CHEMBL2177084, “Discovery of salermide-related sirtuin inhibitors: binding mode studies and antiproliferative effects in cancer cells including cancer stem cells” (J Med Chem, 2012).
The source made the active and inactive calls. The calls are words filed in the database; no cut-off is given here.

Legend:
[1] = system: U-937; test: Induction of apoptosis in human U937 cells at 5 uM after 45 hrs by flow cytometry; type: functional, cell-based
Summary of the method: (§1)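 Apoptosis was taken as the pre-G1 peak after propidium iodide staining in hypotonic citrate/Triton buffer (30 min, dark) and flow cytometry. Triplicate experiments.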

[2] = system: U-937; test: Induction of apoptosis in human U937 cells at 50 uM after 45 hrs by flow cytometry; type: functional, cell-based; summary of the method: as §1
[3] = molecular target: T1, NAD-dependent protein deacetylase sirtuin-1 (Homo sapiens) (UniProt Q96EB6); test: (§2) Inhibition of human N-terminal GST-tagged SIRT1 expressed in Escherichia coli using Arg-His- Lys-Lys(Ac) as substrate after 1 hr by Fluor de Lys fluorescence based assay
T1 sequence (whole entry): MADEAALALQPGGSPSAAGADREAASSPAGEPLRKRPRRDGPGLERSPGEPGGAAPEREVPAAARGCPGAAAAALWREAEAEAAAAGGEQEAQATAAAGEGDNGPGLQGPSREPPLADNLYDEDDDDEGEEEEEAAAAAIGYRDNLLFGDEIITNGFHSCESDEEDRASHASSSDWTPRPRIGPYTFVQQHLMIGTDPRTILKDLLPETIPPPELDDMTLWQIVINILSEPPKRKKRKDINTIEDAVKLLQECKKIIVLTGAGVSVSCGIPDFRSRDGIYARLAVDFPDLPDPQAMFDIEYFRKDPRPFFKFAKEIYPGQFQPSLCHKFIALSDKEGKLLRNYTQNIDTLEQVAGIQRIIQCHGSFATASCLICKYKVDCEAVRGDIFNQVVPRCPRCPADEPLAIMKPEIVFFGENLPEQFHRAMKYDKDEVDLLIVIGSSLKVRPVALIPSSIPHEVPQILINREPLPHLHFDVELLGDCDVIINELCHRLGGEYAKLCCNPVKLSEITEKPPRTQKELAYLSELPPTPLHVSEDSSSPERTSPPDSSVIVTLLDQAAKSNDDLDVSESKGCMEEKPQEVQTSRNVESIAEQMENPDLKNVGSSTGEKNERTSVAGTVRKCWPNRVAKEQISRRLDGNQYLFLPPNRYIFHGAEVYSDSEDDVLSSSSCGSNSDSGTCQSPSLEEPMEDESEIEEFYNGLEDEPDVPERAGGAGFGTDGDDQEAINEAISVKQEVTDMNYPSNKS
Summary of the method: (§3)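 Recombinant full-length human sirtuin expressed in E. coli was incubated 1 h at 37 °C with p53-derived AMC-conjugated acetyl-peptide (SIRT1: Arg-His-Lys-Lys(Ac); SIRT2: Gln-Pro-Lys-Lys(Ac); […]) and NAD+ ([…]). The reaction was stopped and developed with developer containing 2 mM nicotinamide, and fluorescence read at ex 360/em 460 nm. Compound fluorescence was subtracted using an enzyme-free counter assay. Triplicate.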

[4] = Cytotoxicity against human CRC 1.1 cells after 72 hrs by celltiter-glo luminescent assay; type: functional
Summary of the method: (§4)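 Patient-derived CSC spheroids were dissociated, plated at 2000–3000 viable cells, and held 24 h at 37 °C in 5% CO2. They were then treated 72 h with eight 1:3 serial dilutions (0.023–50 μM), with 0.1% DMSO as control, in triplicate. Viability was read by CellTiter-Glo luminescence relative to DMSO, and CC50 was obtained by 4-parameter logistic fit (mean of three experiments).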

[5] = Cytotoxicity against human 30P cells after 72 hrs by celltiter-glo luminescent assay; type: functional; summary of the method: as §4
[6] = system: MOLT-4; test: Antiproliferative activity against human MOLT4 cells at 100 uM after 24 to 72 hrs by MTT assay; type: functional, cell-based
Summary of the method: (§5)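 Cells exposed to compound for 24, 48 and 72 h; growth inhibition read by MTT and expressed as percentage antiproliferative activity.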

[7] = system: U-937; test: Cell cycle arrest in human U937 cells assessed as accumulation at G1 phase at 25 uM after 40 hrs by flow cytometry; type: functional, cell-based
[8] = molecular target: T2, NAD-dependent protein deacetylase sirtuin-1 (Homo sapiens, UniProt Q96EB6); test: as §2; summary of the method: as §3
T2 sequence (Q96EB6 whole entry): T1 sequence (whole entry)

[9] = system: MOLT-4; test: Antiproliferative activity against human MOLT4 cells at 25 uM after 24 to 72 hrs by MTT assay; type: functional, cell-based; summary of the method: as §5
[10] = Cytotoxicity against human 30PT cells after 72 hrs by celltiter-glo luminescent assay; type: functional; summary of the method: as §4
[11] = system: U-937; test: Granulocytic differentiation in human U937 cells assessed as increase of CD11c cells at 25 uM after 40 hrs by FACS analysis relative to control; type: functional
Summary of the method: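 U937 cells treated 40 h at 25 μM, then stained with PE-conjugated anti-CD11c (PE mouse IgG1 as isotype control) for 30 min at 4 °C in the dark. Cells were washed in PBS and taken up in PBS with 0.25 μg/mL propidium iodide. Differentiation = CD11c-positive cells minus PI-positive dead cells, by FACS.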

[12] = system: U-937; test: Induction of apoptosis in human U937 cells after 45 hrs by flow cytometry; type: functional; set-up: concentration or dose not given beside the values; summary of the method: as §1
[13] = Cytotoxicity against human CRO cells at 50 uM after 72 hrs by celltiter-glo luminescent assay; type: functional; summary of the method: as §4
[14] = Cytotoxicity against human CRC 1.1 cells at 50 uM after 72 hrs by celltiter-glo luminescent assay; type: functional; summary of the method: as §4
[15] = system: U-937; test: Cell cycle arrest in human U937 cells at 25 uM after 40 hrs by flow cytometry; type: functional, cell-based
[16] = system: MOLT-4; test: Antiproliferative activity against human MOLT4 cells at 100 uM by MTT assay; type: functional, cell-based; conditions: TDE = time-dependent effect; summary of the method: as §5
[17] = Cytotoxicity against human CRO cells after 72 hrs by celltiter-glo luminescent assay; type: functional; summary of the method: as §4
[18] = molecular target: T3, NAD-dependent protein deacetylase sirtuin-2 (Homo sapiens, UniProt Q8IXJ6); test: Inhibition of human SIRT2 expressed in Escherichia coli using Gln-Pro-Lys-Lys(Ac) as substrate after 1 hr by Fluor de Lys fluorescence based assay; summary of the method: as §3
T3 sequence (Q8IXJ6 whole entry): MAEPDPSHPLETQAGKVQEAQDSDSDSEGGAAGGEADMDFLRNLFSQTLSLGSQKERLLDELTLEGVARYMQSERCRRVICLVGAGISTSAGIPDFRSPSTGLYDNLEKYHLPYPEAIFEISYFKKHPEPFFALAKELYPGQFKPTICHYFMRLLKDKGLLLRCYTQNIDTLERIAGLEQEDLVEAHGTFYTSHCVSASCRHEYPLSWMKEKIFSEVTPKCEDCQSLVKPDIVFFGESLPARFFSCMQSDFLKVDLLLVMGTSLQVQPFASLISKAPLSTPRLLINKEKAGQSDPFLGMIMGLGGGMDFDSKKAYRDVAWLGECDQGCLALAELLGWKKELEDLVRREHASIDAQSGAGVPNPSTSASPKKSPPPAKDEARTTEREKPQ

[19] = system: RKO; test: Antiproliferative activity against human RKO cells at 25 uM after 24 to 72 hrs by MTT assay; type: functional, cell-based; summary of the method: as §5
[20] = system: RKO; test: Antiproliferative activity against human RKO cells at 50 uM after 24 to 72 hrs by MTT assay; type: functional, cell-based; summary of the method: as §5
[21] = system: MDA-MB-231; test: Antiproliferative activity against human MDA-MB-231 cells at 25 uM after 24 to 72 hrs by MTT assay; type: functional, cell-based; summary of the method: as §5
[22] = system: MOLT-4; test: Antiproliferative activity against human MOLT4 cells at 50 uM after 24 to 72 hrs by MTT assay; type: functional, cell-based; summary of the method: as §5
[23] = system: MDA-MB-231; test: Antiproliferative activity against human MDA-MB-231 cells at 50 uM after 24 to 72 hrs by MTT assay; type: functional, cell-based; summary of the method: as §5
[24] = system: U-937; test: Cell cycle arrest in human U937 cells assessed as accumulation at S phase at 25 uM after 40 hrs by flow cytometry; type: functional, cell-based
[25] = in the assay text read “after 40 hrs” for “after 45 hrs”

For `CC(CS(=O)(=O)c1ccc(/N=C/c2c(O)ccc3ccccc23)cc1)c1ccccc1` (centres undefined), the Activity [1] was “inactive”, the Activity [2] was “Active” and the inhibition [3] was “Active”. For the same compound, the CC50 [4] was 34 µM, the CC50 [5] was 30.2 µM and the Activity [6] was “Active”. For the same compound, the Activity [7] was “Active”.

In the case of `CC(C[S+]([O-])c1cccc(/N=C/c2c(O)ccc3ccccc23)c1)c1ccccc1` (centres undefined), the Activity [1] is reported as “inactive”, the Activity [2] is reported as “Active” and the IC50 [8] is reported as 40.3 µM. The Activity [9] was “Active”, the CC50 [4] was 23.4 µM and the CC50 [5] was 35 µM. The Activity [6] was “Active”.

With `N#C/C(=C\c1ccc(-c2cc(Cl)ccc2Cl)o1)C(=O)Nc1cccc2ncccc12` the CC50 [10] was 9.6 µM, the Activity [11] was “inactive” and the Activity ([12]; in the assay text read “40 hrs” for “45 hrs”) was “inactive”. The inhibition at 50 µM [13] was 50%, the inhibition at 50 µM [14] was 50% and the Activity [15] was “inactive”.

With `CC(C(=O)Nc1ccc(/N=C/c2c(O)ccc3ccccc23)cc1)c1ccccc1` (centres undefined) the Activity [1] was “inactive”, the Activity [2] was “Active” and the IC50 [8] was 40.9 µM. For the same compound, the Activity [16] was “tde”, the Activity [12, 25] was 70% and the Activity [6] was “Active”. For the same compound, the Activity [7] was “Active”.

With `CC(NS(=O)(=O)c1ccccc1/N=C/c1c(O)ccc2ccccc12)c1ccccc1` (centres undefined) the Activity [1] was “inactive”, the Activity [2] was “Active” and the inhibition [3] was “Active”. The Activity [6] was “Active”.

In the case of `CC(CS(=O)(=O)c1ccccc1/N=C/c1c(O)ccc2ccccc12)c1ccccc1` (centres undefined), the CC50 [10] is reported as 15.3 µM, the Activity [1] is reported as “inactive” and the Activity [2] is reported as “Active”. For the same compound, the CC50 [17] was 15.7 µM, the Activity [9] was “Active” and the CC50 [4] was 19.5 µM. For the same compound, the CC50 [5] was 17.4 µM and the IC50 [18] was 24.2 µM.

With `CC(CSc1ccc(/N=C/c2c(O)ccc3ccccc23)cc1)c1ccccc1` (centres undefined) the Activity [1] was “inactive”, the Activity [2] was “Active” and the Activity [12, 25] was 90%. The Activity [6] was “Active”.

For `CC(CS(=O)(=O)c1cccc(/N=C/c2c(O)ccc3ccccc23)c1)c1ccccc1` (centres undefined), the Activity [1] was “inactive” and the Activity [2] was “Active”.

In the case of `CC(C(=O)Nc1cccc(/N=C/c2c(O)ccc3ccccc23)c1)c1ccccc1` (centres undefined) [SALERMIDE], the CC50 [10] is reported as 36.5 µM, the Activity [1] is reported as “inactive” and the Activity [2] is reported as “Active”. For the same compound, the Activity [19] was “Active”, the Activity [16] was “tde” and the Activity [20] was “Active”. The Activity [12, 25] was 70%, the CC50 [17] was 6.7 µM and the Activity [9] was “Active”. The Activity [21] was “Active”, the Activity [22] was “Active” and the Activity [23] was “Active”. The CC50 [4] was 9.7 µM, the CC50 [5] was 41 µM and the Activity [6] was “Active”. For the same compound, the Activity [7] was “Active”.

With `CC(C(=O)Nc1ccccc1/N=C/c1c(O)ccc2ccccc12)c1ccccc1` (centres undefined) the Activity [1] was “inactive”, the Activity [24] was “Active” and the Activity [2] was “Active”.
